Data reported in paper PMC7003538 (Biochemistry, 2019).

Columns and labels:
Experiment in all cases: UV-Vis spectral titration
Assay type in all cases: binding
CYP3A4 [1] = molecular target: CYP3A4 (Homo sapiens, UniProt P08684, F213S/S18F)
Outline: (§1)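 Human CYP3A4 (NF-14 construct, C-terminal pentahistidine tag, pCWori+ vector), wild type or F213 mutant, was incorporated into POPC Nanodiscs. The enzyme at 1-2 µM was titrated at 37 °C with test compound added in methanol (final methanol <1.5%), and UV-Vis spectra were read for the heme high-spin shift. Mixed titrations kept a fixed 1:12 steroid:second-substrate molar ratio.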

CYP3A4 [2] = molecular target: CYP3A4 (Homo sapiens, UniProt P08684, F213Y/S18F)
CYP3A4 (Homo sapiens, UniProt P08684, F213Y/S18F), sequence (P08684 13-503 S18F/F213Y limits assumed): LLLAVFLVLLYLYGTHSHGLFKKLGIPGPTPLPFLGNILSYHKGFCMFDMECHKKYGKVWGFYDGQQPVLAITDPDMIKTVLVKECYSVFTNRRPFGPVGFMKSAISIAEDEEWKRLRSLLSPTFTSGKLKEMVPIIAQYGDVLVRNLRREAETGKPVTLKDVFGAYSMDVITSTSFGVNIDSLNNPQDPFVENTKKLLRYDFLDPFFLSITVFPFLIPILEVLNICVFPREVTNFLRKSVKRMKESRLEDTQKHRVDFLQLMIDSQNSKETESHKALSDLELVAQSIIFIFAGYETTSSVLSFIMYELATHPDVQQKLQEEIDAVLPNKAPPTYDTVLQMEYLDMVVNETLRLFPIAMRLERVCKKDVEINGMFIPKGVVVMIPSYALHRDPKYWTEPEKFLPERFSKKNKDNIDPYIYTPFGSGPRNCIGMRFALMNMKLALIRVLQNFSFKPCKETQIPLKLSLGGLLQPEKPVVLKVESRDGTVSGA
Outline: as §1

CYP3A4 [3] = molecular target: CYP3A4 (Homo sapiens, UniProt P08684, F213A/S18F)
CYP3A4 (Homo sapiens, UniProt P08684, F213A/S18F), sequence (P08684 13-503 S18F/F213A limits assumed): as the sequence (P08684 13-503 S18F/F213Y limits assumed) above, with Y201A counted along it
Outline: as §1

CYP3A4 [4] = molecular target: CYP3A4 (Homo sapiens, UniProt P08684, S18F)
CYP3A4 (Homo sapiens, UniProt P08684, S18F), sequence (P08684 13-503 S18F limits assumed): as the sequence (P08684 13-503 S18F/F213Y limits assumed) above, with Y201F counted along it
Outline: as §1

CYP3A4 (Homo sapiens, UniProt P08684, F213S/S18F), sequence (P08684 13-503 S18F/F213S limits assumed): as the sequence (P08684 13-503 S18F/F213Y limits assumed) above, with Y201S counted along it

- Kd (CYP3A4 [1]): 24.2 µM
- Kd (CYP3A4 [2]): 21.8 µM
- Kd (CYP3A4 [3]): 24.3 µM
- Kd (CYP3A4 [4]): 31 µM
SMILES: CC(=O)[C@H]1CC[C@H]2[C@@H]3CCC4=CC(=O)CC[C@]4(C)[C@H]3CC[C@]12C [progesterone]
